Data published in ChEMBL document CHEMBL2086353, “Design, synthesis and structure-activity relationship of novel inhibitors against H5N1 hemagglutinin-mediated membrane fusion” (Eur J Med Chem, 2012).
The source made the active and inactive calls. The calls are words filed in the database; no cut-off is given here.

How the values were obtained:
[1] = Inhibition of Influenza A virus (A/Anhui/1/2005(H5N1)) hemagglutininin-mediated membrane fusion assessed as inhibition of H5N1 pesudovirus infection of MDCK cells using A/Anhui/1/2005(H5N1) hemagglutinin plasmid and NA plasmid from N1 subtype strain A/Thailand/Kan353/ 2004 infected in 293T cells by luciferase reporter gene assay; assay type: cell-based
Outline: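 MDCK target cells grown in DMEM with glutamine and 10% FCS. Compound at indicated concentrations preincubated with H5N1 HA/NA-pseudotyped luciferase-reporter particles (1 ng p24/well) for 30 min at 37 °C. Mixture then added to cells for 48 h. Cells PBS-washed and lysed, and luciferase activity read on a luminometer.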

MDCK = assay: Inhibition of Vesicular stomatitis virus G hemagglutininin-mediated membrane fusion assessed as inhibition of […] infection of MDCK cells by luciferase reporter gene assay; assay type: cell-based
Outline: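 Specificity control: VSV-G-pseudotyped luciferase-reporter particles replace the H5N1 pseudovirus. Compound preincubated with particles (1 ng p24/well) for 30 min at 37 °C, then added to MDCK cells (DMEM, 10% FCS) for 48 h. Lysate luciferase read on a luminometer.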

Influenza A virus = assay: Antiviral activity against Influenza A virus (A/Thailand/Kan353/2004(H5N1)) assessed as inhibition of viral infection; assay type: functional, organism-based

SMILES	IC50 [1] [µM]	inhibition (MDCK)	IC50 (Influenza A virus) [µM]
O=C(NCc1ccncc1)c1cc(F)cc(C(F)(F)F)c1	0.56	inactive	
CN1CCN(CCCNC(=O)c2cc(F)cc(C(F)(F)F)c2)CC1	84.3		
O=C(NCCN1CCCC1)c1cc(C(F)(F)F)cc(C(F)(F)F)c1	1.71		
O=C(NC1CCCCC1)c1cccc(C(F)(F)F)c1	7.8		
O=C(NCCc1ccccc1)c1cc(C(F)(F)F)cc(C(F)(F)F)c1	2.47		
O=S(=O)(NCCN1CCCCC1)c1cccc(C(F)(F)F)c1	54.9		
O=C(NCCN1CCOCC1)c1cc(F)cc(C(F)(F)F)c1	1.22		
O=C(NCCc1cccs1)c1cccc(C(F)(F)F)c1	4.33		
O=C(NCCc1cccs1)c1cncc(Br)c1	7.61		
O=C(NCc1cccnc1)c1cc(C(F)(F)F)cc(C(F)(F)F)c1	2.46		
O=C(NCCN1CCCC1)c1cc(F)cc(C(F)(F)F)c1	0.38	inactive	
O=C(NCCc1ccccc1)c1cc(F)cc(C(F)(F)F)c1	0.33		
O=C(NCCN1CCCCC1)c1cncc(Cl)c1	6.25		
O=C(NCCN1CCCC1)c1cc(O)c(O)cc1O	41.5		
O=C(NCCN1CCCCC1)c1cncc(Br)c1	5.13		
O=C(NCCc1ccccc1)c1cccc(C(F)(F)F)c1	80		
O=C(OCCN1CCCCC1)c1cc(F)cc(C(F)(F)F)c1	61.2		
CC(NC(=O)c1cc(F)cc(C(F)(F)F)c1)c1ccc2ccccc2c1 (stereo unspecified)	49		
O=C(NCCc1cccs1)c1cc(C(F)(F)F)cc(C(F)(F)F)c1	2.44		
CN1CCN(CCCNC(=O)c2cc(C(F)(F)F)cc(C(F)(F)F)c2)CC1	66.6		
O=C(NCCc1cccs1)c1cncc(Cl)c1	9.2		
CC(NC(=O)c1cc(C(F)(F)F)cc(C(F)(F)F)c1)c1ccc2ccccc2c1 (stereo unspecified)	40.8		
O=C(NCCN1CCCCC1)c1cc(F)cc(C(F)(F)F)c1	0.37		27
O=C(NCCOC(=O)c1cc(F)cc(C(F)(F)F)c1)c1cc(F)cc(C(F)(F)F)c1	60		
O=C(NCCN1CCCCC1)c1cc(C(F)(F)F)cc(C(F)(F)F)c1	2.51		
O=C(NCCc1cccs1)c1cc(F)cc(C(F)(F)F)c1	0.22	inactive	
O=C(NCCN1CCOCC1)c1cc(C(F)(F)F)cc(C(F)(F)F)c1	9.89		
